Data reported in PubChem BioAssay AID623993 (Broad Institute, 2012).
The source made the active and inactive calls.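 How the source made its calls: active means inhibitor whose fitted half-maximal dose is at most twice the top valid tested dose; inconclusive means flat curve with partial inhibition, or poor fit; inactive means signal rising, flat near zero, or weaker potency.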

Molecular target: PvdQ acyl-homoserine lactone acylase (Pseudomonas aeruginosa LESB58)
Assay: inhibition of P. aeruginosa PvdQ enzyme – biochemical, 4-MU laurate fluorescence, dry powder, set 4, dose response (AID 623993)
Settings: purified PvdQ, 4-MU laurate hydrolysis fluorescence; for activity change, negative = inhibition: at 19.5 µM (top of the series)
Outline: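 Material: purified P. aeruginosa PvdQ; amount: PvdQ enzyme at 0.02 µM final; medium: 50 mM Tris pH 8.0, 50 mM NaCl, 0.2 mM TCEP, Triton X-100; also added: 4-MU laurate substrate, 0.8 mM; incubation: 30 min preincubation plus 60 min reaction, room temperature; technique: fluorescence, ex 303–367 nm, em 440–460 nm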

Compound	AC50	activity change, negative = inhibition
N#CC(c1ccc(Cl)cc1)c1ncccc1Cl (stereo not given)	0.00301 µM	–
CCCCC(C#N)c1ccc(F)cc1 (stereo not given)	0.412 µM	–
N#CC(c1cccc(Cl)n1)c1ccc(Cl)cc1F (stereo not given)	0.00766 µM	–
N#CC(c1ccc(Cl)cc1)N1CCCC1 (stereo not given)	0.786 µM	–
N#CC(c1ccc(Cl)cc1)c1cccc(C(F)(F)F)n1 (stereo not given)	0.0236 µM	–
CCCCC(C#N)c1ccc(Cl)cc1 (stereo not given)	0.412 µM	–
N#CC(c1ccc(Cl)cc1)c1cccc(Cl)n1 (stereo not given)	0.0491 µM	–
N#CC(c1ccc(F)cc1)c1cccc(C(F)(F)F)n1 (stereo not given)	< 0.003 µM	–
CN(C)CCCC(C#N)c1ccc(F)cc1 (stereo not given)	0.273 µM	–
N#CC(c1ccc(Cl)cc1)c1ccccn1 (stereo not given)	0.212 µM	–
N#CC1c2ccc(Cl)cc2CCc2cccnc21 (stereo not given)	3.51 µM	–
CCCCC(C#N)c1ccccn1 (stereo not given)	–	inactive
COCCNC(C#N)c1ccc(Cl)cc1 (stereo not given)	–	inactive
CCCCC(c1ccc(Cl)cc1)c1nn[nH]n1 (stereo not given)	3.53 µM	–
COCCOCCC(C#N)c1ccc(F)cc1 (stereo not given)	0.177 µM	–
COCCC(C#N)c1ccc(Cl)cc1 (stereo not given)	3.47 µM	–
COCCC(C#N)c1ccc(F)cc1 (stereo not given)	0.53 µM	–
Clc1ccc(C(c2cccc(Cl)n2)c2nn[nH]n2)cc1 (stereo not given)	–	inactive
N#Cc1cccc(C(C#N)c2ccc(F)cc2)n1 (stereo not given)	0.14 µM	–
N#CC(c1ccc(F)cc1)c1cccc(Cl)n1 (stereo not given)	0.108 µM	–
CCCCC(C#N)c1ccc(Cl)cn1 (stereo not given)	1.63 µM	–
CN(C)CCCC(C#N)c1ccc(Cl)cc1 (stereo not given)	14.5 µM	–
COCCOCCC(C#N)c1ccc(Cl)cc1 (stereo not given)	7.07 µM	–
N#CC(c1cccc(C(F)(F)F)n1)c1ccc(Cl)cc1F (stereo not given)	< 0.003 µM	–
N#CC(c1ccc(C(F)(F)F)c(Cl)n1)c1ccccc1OC(F)(F)F (stereo not given)	15.2 µM	–
